# Experimental data from PMC5647210 (Cancer immunology, immunotherapy : CII, 2017).
# Assays:
# [1] = test system: HCV1406 TCR-transduced T-cells; assay: IFNγ release at high, intermediate and low antigen density; type: cell-based, human; details: peptide-loaded HepG2 cells, 18 hr, ELISA
# Outline: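 Normal-donor PBL transduced with HCV1406 TCR, CD34-enriched and split into CD4+/CD8+ by immunomagnetic selection. HepG2 targets either peptide-pulsed for 2 h or transduced with NS3:1406–1415 minigene–GFP vectors and sorted for high uniform GFP. Co-culture 1:1, 37 °C, 18 h. IFNγ from 1x105 T-cells measured by ELISA in triplicate (mean, SD). CD4+ vs CD8+ compared by unequal-variance two-sample t-tests.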
# [2] = test system: HLA-A2; details: thermal denaturation of peptide-HLA-A2 complexes; cited from earlier work
# [3] = test system: HCV1406 TCR; assay: Surface plasmon resonance TCR-pMHC binding; details: authors' ranges based on SPR KD
# [4] = test system: HCV1406 TCR-transduced T-cells; assay: Degranulation CD107a assay; type: cell-based, human; details: T2 cells pulsed with 10 μg/mL peptide, 1:1 co-culture, flow cytometry
sequence,measurement,setting,value
KLVALGINAV [WT],"IFNγ secretion by CD8^+ T-cells, intermediate antigen density",[1],strong recognition
same,Tm of peptide-HLA-A2,[2],64 °C
KLVALGNNAV [I1412N],affinity category of TCR-pMHC interaction compared to WT,[3],low affinity
same,Tm of peptide-HLA-A2,[2],59 °C
KLVALGLNAV [I1412L],affinity category of TCR-pMHC interaction compared to WT,[3],moderate affinity
KLLALGINAV [V1408L],affinity category of TCR-pMHC interaction compared to WT,[3],moderate affinity
same,Tm of peptide-HLA-A2,[2],61 °C
KLTALGINAV [V1408T],affinity category of TCR-pMHC interaction compared to WT,[3],moderate affinity
same,degranulation (surface CD107a) of CD4^+ TCR-transduced T-cells,[4],"blunted compared to WT, I1412L, and V1408L"
same,Tm of peptide-HLA-A2,[2],69 °C
KLVALGVNAV [I1412V],affinity category of TCR-pMHC interaction compared to WT,[3],moderate affinity
same,degranulation (surface CD107a) of CD4^+ TCR-transduced T-cells,[4],"blunted compared to WT, I1412L, and V1408L"
